Bioassay records as filed in PubChem.
Compounds with a hit are over-represented: about 1.9% of the library has one in this group of screens.
Rce1 inh: inhibitors of yeast Ras-converting enzyme | calls only | Q03530 | yeast membranes, quenched prenylated peptide cleavage fluorescence | 0.27% of 290,000 active;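 active = fall in fluorescence gain of 50% or more versus controls, with final raw signal at or below 3038400; inconclusive = same 50% fall but final raw signal above 3038400; inactive = fall in fluorescence gain under 50%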
Target sequence (Q03530 whole entry, looked up): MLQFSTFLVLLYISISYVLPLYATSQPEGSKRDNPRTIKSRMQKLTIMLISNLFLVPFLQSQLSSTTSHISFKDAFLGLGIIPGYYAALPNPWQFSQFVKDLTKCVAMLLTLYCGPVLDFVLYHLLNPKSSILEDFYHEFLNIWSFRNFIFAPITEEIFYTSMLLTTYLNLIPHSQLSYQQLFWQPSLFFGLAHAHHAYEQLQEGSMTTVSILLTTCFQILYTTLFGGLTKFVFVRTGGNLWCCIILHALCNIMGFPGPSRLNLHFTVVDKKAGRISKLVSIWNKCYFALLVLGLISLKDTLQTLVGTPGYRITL
Yeast superoxide: lowers age-related superoxide in aged yeast cells; AID 2690; 0.18% of 330,000 active; superoxide response (% of plate mean), % at 10 µM; S. cerevisiae aged cells, superoxide DHE fluorescence; stronger effect = lower value;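 active = superoxide response under a set limit, about three screen SD below normal, cut at about 65% in these data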;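 note: yeast aged for seven days with compound at 30 °C before DHE staining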
T cell HTS: modulates CD8 T cell binding to vesicles | response (vesicle binding), % at 7 µM | 0.068% of 330,000 active | 2C CD8+ T cell-vesicle binding, flow cytometry; stronger effect = lower value;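 active = response, share of CD8 T cells binding vesicles, and their 90th percentile fluorescence all below set limits, cut at about 80% in these data, passing the limit was not always enough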;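 note: values below 100% mean blocked vesicle binding to the CD8+ T cells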
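Benchmarks: naked versus QL9-loaded vesicles / Assay system: purified 2C TCR transgenic mouse naive CD8+ T cells / Technique: high-throughput flow cytometry with anti-B7-1 and anti-CD8 staining / Timing: Cell–vesicle co-incubation 1.5 h at 37 °C, staining 20 min on ice / Read-out: percent CD8+ FL2 mean versus row control / Probe or stimulus: QL9-loaded Drosophila micro-vesicles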
proKLK7 act: proKLK7 (human) activation, primary screen; P49862; purified proKLK7, EDANS-DABCYL substrate fluorescence; 100% is mature enzyme control, 0% vehicle; activation, % at 7 µM; 0.9% of 370,000 active; AID 652039;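 active = activation above the mean of all tested compounds plus 3 SD, computed per campaign excluding outliers beyond control limits, cut at about 13% in these data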
Target sequence (P49862 whole entry, looked up): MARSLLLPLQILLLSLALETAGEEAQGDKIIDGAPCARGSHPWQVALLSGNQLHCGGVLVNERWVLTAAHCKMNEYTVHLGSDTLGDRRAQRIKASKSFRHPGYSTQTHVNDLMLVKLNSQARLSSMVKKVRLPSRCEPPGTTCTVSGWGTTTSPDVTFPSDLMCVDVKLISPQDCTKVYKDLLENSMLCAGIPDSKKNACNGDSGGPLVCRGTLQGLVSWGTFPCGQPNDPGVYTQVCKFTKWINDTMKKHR
MIN6 prolif: inducers of beta-cell replication in MIN6 cells; MIN6 cells proliferation, ATPlite luminescence, 48 h; cells starved in 0.2% serum; 100% = growth in 10% serum; proliferation, % at 10 µM; 0.29% of 330,000 active;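 active = compounds whose signal lies at least 3.5 SD above the mean of all wells on their plate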
V-ATPase pHluor: yeast V-ATPase proton transport regulation by pHLuorin; S. cerevisiae, pHLuorin cytosolic pH fluorescence; response, % at 10 µM; 0.37% of 350,000 active; in the data active = response mostly above about 7.3%, no sharp cut-off; inactive = mostly below about 5.4%; note: actives read high
proKLK7 act conf: proKLK7 activation, confirmation; shares compounds with proKLK7 act; purified proKLK7, EDANS-DABCYL substrate fluorescence; scaled: vehicle 0, mature enzyme 100; activation, % at 7 µM; 68% of 3,200 active;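 active = activation, as change over the incubation, above the mean of all tested compounds plus 3 SD, cut at about 13% in these data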
EDANS-DABCYL int: fluorescence interference counter-screen for KLK7 activators; shares compounds with proKLK7 act; EDANS-DABCYL substrate fluorescence interference, no enzyme, 4 h; solvent 0%, active enzyme control 100%; activation, % at 7 µM; 80% of 3,200 active;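 active = activation above the all-compound mean plus 3 SD, ignoring values outside control-based bounds, cut at about 4.8% in these data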;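 note: value is the 4 h activation minus the activation read at time zero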
EDANS interf: EDANS fluorescence interference in dose response, no enzyme; EC50, µM; 20% of 250 active; EDANS-DABCYL peptide fluorescence interference; shares compounds with proKLK7 act;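 active = compounds that raise the fluorescence signal in this interference counterscreen, with EC50 at or below 10 µM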;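 note: intact quenched peptide substrate alone read at 355 nm excitation and 520 nm emission; signal is fluorescence gain from T0 to T4 after four hours at room temperature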
A number is an active result; i = inactive; ? = inconclusive; nt = not tested or not shown.

SMILES | Rce1 inh | Yeast superoxide | T cell HTS | proKLK7 act | MIN6 prolif | V-ATPase pHluor | proKLK7 act conf | EDANS-DABCYL int | others
COc1nc(N=C(N)N)nc2ccc(C)cc12 | i | i | i | 17.3 | i | nt | i | 9.5
CCN1CCN(C(=O)c2ccc(C)c(S(=O)(=O)Nc3cccc(C)c3)c2)CC1 | i | i | i | i | i | i | nt | nt
CC(C)C(=O)Nc1ccc(-c2nc3ncccc3o2)cc1 | i | i | i | 14 | i | i | i | 6.6
Cc1ccc(S(=O)(=O)NN2C(=O)c3ccccc3NC2C)cc1 (stereo unspecified) | i | i | i | 39.0 | i | i | i | 11.0
Nc1ccc(-c2ncc(-c3ccccc3)o2)cc1 | i | i | i | 21 | i | i | i | i
CCN(NC(=O)C(O)(c1ccccc1)c1ccccc1)C(=O)c1ccccc1 | i | i | i | i | i | i | nt | nt
CC1CN(S(=O)(=O)c2cccc(C(=O)OCc3cc(=O)oc4cc(O)ccc34)c2)CC(C)O1 (stereo unspecified) | i | i | i | 375 | i | i | 540 | 528
Cc1noc(C)c1COc1ccc(C(=O)N2CCN(c3cccc(Cl)c3)CC2)cc1 | nt | nt | nt | i | i | i | nt | nt
Cc1cnc(=O)[nH]c1SCc1ccc([N+](=O)[O-])cc1 | i | i | i | i | i | i | nt | nt
COc1cc(C2C(=O)c3ccccc3C2=O)ccc1O | i | i | i | i | i | i | nt | nt
Cc1cccc(C(=O)OCC(=O)Nc2ccccc2C(=O)NC2CC2)c1 | nt | i | i | i | i | i | nt | nt
CCCSc1ncc(Cl)c(C(=O)Nc2ccc(S(=O)(=O)N3CC(C)OC(C)C3)cc2)n1 (stereo unspecified) | i | i | i | 66.6 | i | i | i | i
COc1cccc2c(=O)c3ccccc3oc12 | i | i | i | 13.3 | i | i | 14.6 | 21.5
COc1ccc2cc(C(=O)c3ccccc3)c(=O)oc2c1 | i | i | i | i | i | i | nt | nt
O=C1NC(c2ccco2)Nc2ccccc21 (stereo unspecified) | i | i | i | 16.0 | i | i | 16.8 | 17.9
C[C@@H]1CN([C@H](C)CO)C(=O)Cc2cc(NS(=O)(=O)c3cn(C)cn3)ccc2O[C@H]1CN(C)S(=O)(=O)c1ccc(Cl)cc1 | nt | i | i | i | i | i | nt | nt
Cc1ccsc1C1Nc2ccccc2-c2nc3ccccc3n21 (stereo unspecified) | i | i | i | 63.4 | i | i | i | i
CCN(CC)CCNC(=O)c1cc2c(-c3cccc(OC)c3)nn(C)c2s1 | i | i | i | 24 | i | i | i | 6.9
Cc1ccccc1NC(=S)NC1CCCC1 | i | i | i | i | i | i | nt | nt
COc1cccc2sc(N3CCN(C(=O)c4ccc([N+](=O)[O-])o4)CC3)nc12 | i | i | i | nt | i | i | nt | nt
Cc1c2cccn2cc[n+]1C | i | i | 77.6 | 17.6 | i | i | 31.9 | 26.8
CNc1cnc(-c2ccc(F)c(F)c2F)cn1 | nt | nt | nt | 13 | nt | nt | 13 | 13
CSc1ccc(/C=C/C(=O)OCC(=O)NCC2CCCO2)cc1 (stereo unspecified) | nt | i | i | 17.8 | i | i | 14.3 | 15.6
COc1cc2cc(C(N)=O)c(N)nc2cc1OC | i | i | i | 73.3 | i | i | 64.8 | 69.1
CCCOC(=O)Oc1ccc2c(=O)c(Oc3cc(C)cc(C)c3)coc2c1 | i | i | i | 43 | i | i | 77 | 65 | EDANS interf=5
SMILES | Rce1 inh | Yeast superoxide | T cell HTS | proKLK7 act | MIN6 prolif | V-ATPase pHluor | proKLK7 act conf | EDANS-DABCYL int | others
CC[C@H](CCC(=O)N(c1ccccc1)c1ccccc1)c1ccc(C)cc1 | nt | nt | nt | i | nt | nt | nt | nt
COc1ccccc1CC(=O)NNC(=O)c1cccs1 | i | i | i | i | i | i | nt | nt
O=C(CNC(=O)OCc1ccccc1)Oc1ccc2ccc(=O)oc2c1 | i | i | i | 56 | i | i | 183 | 261
CC(NCc1ccco1)C(=O)N1CCCN(C)CC1 (stereo unspecified) | nt | nt | nt | i | nt | nt | nt | nt
CC1CCCCN1C(=O)CN1C(=O)CSc2ccc(S(=O)(=O)N3CCOCC3)cc21 (stereo unspecified) | i | i | i | i | i | i | nt | nt
Cc1cc(C)cc(N=Cc2c(O)c3ccccc3oc2=O)c1 | i | i | i | i | i | i | nt | nt
CCCc1cc(NCCN(C)C)n2c(nc3ccccc32)c1C#N | i | i | i | 57.1 | i | i | 20.1 | 6.5 | EDANS interf=i
O=C(NCCCN1CCCC1=O)c1cc(-c2ccc(F)cc2)nc2ccccc12 | nt | i | i | i | i | i | nt | nt
CCNC(=O)/C(C#N)=C/c1c(N2CCN(c3ccccc3)CC2)nc2ccccn2c1=O | i | i | i | 14 | i | i | 19 | 16 | EDANS interf=i
O=C(CN1C(=O)CNC1=O)Nc1cc(Cl)cc(Cl)c1 | nt | i | i | i | i | i | nt | nt
COc1ccccc1-c1coc2c(CN(C)C)c(O)ccc2c1=O | i | i | i | 50.5 | i | i | 78.1 | 70.2
